Experimental data taken from ChEMBL document CHEMBL4351010, “Design, synthesis and biological evaluation of 2-hydrazinyladenosine derivatives as A2A adenosine receptor ligands” (Eur J Med Chem, 2019).
pEC50, pKi: −log10 of the molar value.

Tests used:
[1] = target: T1, Adenosine receptor A2a (Homo sapiens, UniProt P29274); assay: Displacement of [3H]CGS21680 from human cloned adenosine receptor A2A expressed in HEK-293 cell membrane incubated for 60 mins by microbeta counting method; type: cell membranes
T1 sequence (P29274 whole entry): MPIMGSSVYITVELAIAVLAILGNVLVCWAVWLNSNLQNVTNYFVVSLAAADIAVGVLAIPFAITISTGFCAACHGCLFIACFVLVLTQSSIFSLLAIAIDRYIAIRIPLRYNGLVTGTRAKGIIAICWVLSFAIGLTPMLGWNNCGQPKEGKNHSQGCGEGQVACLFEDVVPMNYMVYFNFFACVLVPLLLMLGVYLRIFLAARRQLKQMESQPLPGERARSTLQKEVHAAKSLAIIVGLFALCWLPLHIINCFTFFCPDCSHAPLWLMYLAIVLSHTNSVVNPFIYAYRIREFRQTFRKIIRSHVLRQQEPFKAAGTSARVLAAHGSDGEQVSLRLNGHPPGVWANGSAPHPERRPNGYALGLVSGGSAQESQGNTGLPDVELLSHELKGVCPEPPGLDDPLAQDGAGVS
In short: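 Compounds tested as 10-point three-fold dilution series. Incubation 60 min at 27°C. Bound ligand separated by GF/B filtration, scintillation counted. Mean ± SEM of duplicates.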

[2] = target: T1, Adenosine receptor A2a; assay: Agonist activity at human adenosine receptor A2A expressed in HEK293 cells assessed as cAMP accumulation incubated for 30 mins by Eu-cAMP tracer-based Envision plate reader analysis; type: functional, cell-based
In short: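 Intact HEK-293 cells stably expressing human A2A receptor, detached with Versene, resuspended at 300 cells/well in HBSS/HEPES/BSA buffer pH 7.4 with rolipram. Compounds given as 11-point three-fold DMSO dilution series.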

[3] = species on record: Homo sapiens; assay: Selectivity index, ratio of Ki for human cloned adenosine receptor A1 expressed in CHO-K1 cell membrane to Ki for human cloned adenosine receptor A2A expressed in HEK293 cell membrane incubated for 60 mins by microbeta counting method; type: cell-based
In short: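 Ratio Ki(A1)/Ki(A2A). […] Both assays incubated 60 min at 27°C and read by filtration scintillation counting. Ki values from Cheng–Prusoff conversion.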

[4] = target: T2, Adenosine receptor A1 (Homo sapiens, UniProt P30542); assay: Displacement of [3H]DPCPX from human cloned adenosine receptor A1 expressed in CHO-K1 cell membranes incubated for 60 mins by microbeta counting method
T2 sequence (P30542 whole entry): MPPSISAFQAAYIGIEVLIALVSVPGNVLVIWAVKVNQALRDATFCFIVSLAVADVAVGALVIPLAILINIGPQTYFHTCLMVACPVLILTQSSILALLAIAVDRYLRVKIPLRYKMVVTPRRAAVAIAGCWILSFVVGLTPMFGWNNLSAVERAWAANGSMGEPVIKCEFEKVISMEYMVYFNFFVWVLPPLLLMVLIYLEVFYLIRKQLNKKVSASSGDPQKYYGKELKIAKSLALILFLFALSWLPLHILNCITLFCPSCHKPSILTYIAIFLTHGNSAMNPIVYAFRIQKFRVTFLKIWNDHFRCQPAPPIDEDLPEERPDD
In short: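 Radioligand [3H]DPCPX at 5 nM. Compounds tested as 10-point three-fold dilution series. Incubation 60 min at 27°C. Read-out by GF/B filtration and scintillation counting. Ki obtained from IC50 by Cheng–Prusoff (Kd 2.28 nM). Mean ± SEM of duplicates.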

[5] = target: T3, Adenosine receptor A1 (Homo sapiens) (UniProt P30542); assay: Displacement of [3H]DPCPX from human cloned adenosine receptor A1 expressed in CHO-K1 cell membranes at 1 uM incubated for 60 mins by microbeta counting method relative to control
T3 sequence (whole entry): T2 sequence (P30542 whole entry)
In short: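 Human A1 CHO-K1 membranes in Tris-HCl pH 7.4/MgCl2/EDTA buffer with adenosine deaminase. Radioligand [3H]DPCPX at 5 nM. Single compound concentration of 1 μM. Incubation 60 min at 27°C. Filtration then scintillation counting. Result is percent displacement of specific binding.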

[6] = target: T2, Adenosine receptor A1; assay: Displacement of [3H]CPX from human adenosine receptor A1 expressed in CHO-K1 cell membranes incubated for 2 hrs by radioligand competitive binding analysis
[7] = target: T1, Adenosine receptor A2a; assay: Displacement of [3H]CGS21680 from human cloned adenosine receptor A2A expressed in HEK-293 cell membrane at 1 uM incubated for 60 mins by microbeta counting method relative to control; type: cell membranes
In short: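 Human A2A HEK-293 membranes in Tris-HCl pH 7.4/MgCl2/EDTA buffer with adenosine deaminase. […] Single compound concentration of 1 μM. Incubation 60 min at 27°C. Filtration then scintillation counting. Result is percent displacement of specific binding.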

CC(/C=N/Nc1nc(N)c2ncn([C@@H]3O[C@H](CO)[C@@H](O)[C@H]3O)c2n1)Cc1ccc(C(C)C)cc1 (some centres not stated)
pKi [1]: 8.20
pEC50 [2]: 8.86
Ratio Ki [3]: 1430
pKi [4]: 5.02

Nc1nc(N/N=C/c2ccc(N(c3ccccc3)c3ccccc3)cc2)nc2c1ncn2[C@@H]1O[C@H](CO)[C@@H](O)[C@H]1O
Ratio Ki [3]: > 1000
pKi [4]: < 5.00
inhibition [5]: 0%

CCN(CC)c1ccc(/C=N/Nc2nc(N)c3ncn([C@@H]4O[C@H](CO)[C@@H](O)[C@H]4O)c3n2)cc1
pKi [1]: 8.19
pEC50 [2]: 7.75
Ratio Ki [3]: > 1000
pKi [4]: < 5.00
inhibition [5]: 0%

CCCOc1ccc(/C=N/Nc2nc(N)c3ncn([C@@H]4O[C@H](CO)[C@@H](O)[C@H]4O)c3n2)cc1
pKi [1]: 6.65
Ratio Ki [3]: 66
pKi [4]: < 5.00
inhibition [5]: 7%

CNC(=O)c1cnn(-c2nc(N)c3ncn([C@@H]4O[C@H](CO)[C@@H](O)[C@H]4O)c3n2)c1 [REGADENOSON ANHYDROUS]
pKi [6]: < 4.78

Nc1nc(N/N=C/C2CCCC2)nc2c1ncn2[C@@H]1O[C@H](CO)[C@@H](O)[C@H]1O
pKi [1]: 8.39
pEC50 [2]: 8.36
Ratio Ki [3]: 1.4
pKi [4]: 8.25

Nc1nc(N/N=C/c2ccc(-c3ccccc3)cc2)nc2c1ncn2[C@@H]1O[C@H](CO)[C@@H](O)[C@H]1O
pKi [4]: 5.10

Nc1nc(N/N=C/c2ccc3ncccc3c2)nc2c1ncn2[C@@H]1O[C@H](CO)[C@@H](O)[C@H]1O
pKi [1]: 8.19
pEC50 [2]: 8.26
Ratio Ki [3]: 1.5
pKi [4]: 8.01

Nc1nc(N/N=C/c2ccc(Br)cn2)nc2c1ncn2[C@@H]1O[C@H](CO)[C@@H](O)[C@H]1O
pKi [1]: 6.62
Ratio Ki [3]: 0.02
pKi [4]: 8.33

Nc1nc(N/N=C/c2ccc(N3CCCC3)cc2)nc2c1ncn2[C@@H]1O[C@H](CO)[C@@H](O)[C@H]1O
pKi [1]: 5.18
Ratio Ki [3]: 0.00077
pKi [4]: 8.29

Nc1nc(N/N=C/c2cccc(OCc3ccccc3)c2)nc2c1ncn2[C@@H]1O[C@H](CO)[C@@H](O)[C@H]1O
Ratio Ki [3]: 0.075
pKi [4]: 7.89

Nc1nc(N/N=C/c2ccc(OCc3ccc(F)cc3)cc2)nc2c1ncn2[C@@H]1O[C@H](CO)[C@@H](O)[C@H]1O
pEC50 [2]: 8.39
Ratio Ki [3]: 12.5
pKi [4]: 7.15

COc1ccc(/C=N/Nc2nc(N)c3ncn([C@@H]4O[C@H](CO)[C@@H](O)[C@H]4O)c3n2)cn1
pKi [1]: 5.84
Ratio Ki [3]: 0.0018
pKi [4]: 8.59

Nc1nc(N/N=C/c2ccc(C(F)(F)F)cc2)nc2c1ncn2[C@@H]1O[C@H](CO)[C@@H](O)[C@H]1O
Ratio Ki [3]: 0.6
pKi [4]: 7.43

Nc1nc(N/N=C/c2ccc(Cl)c(C(F)(F)F)c2)nc2c1ncn2[C@@H]1O[C@H](CO)[C@@H](O)[C@H]1O
Ratio Ki [3]: > 1000
pKi [4]: < 5.00
inhibition [5]: 11%

CSCC/C=N/Nc1nc(N)c2ncn([C@@H]3O[C@H](CO)[C@@H](O)[C@H]3O)c2n1
pKi [1]: < 5.00
pKi [4]: < 5.00
inhibition [5]: 0%
inhibition [7]: 8%

COc1cc(/C=N/Nc2nc(N)c3ncn([C@@H]4O[C@H](CO)[C@@H](O)[C@H]4O)c3n2)cc(OC)c1OC
pKi [1]: 5.26
Ratio Ki [3]: > 1000
pKi [4]: < 5.00
inhibition [5]: 0%

Nc1nc(N/N=C/c2cncs2)nc2c1ncn2[C@@H]1O[C@H](CO)[C@@H](O)[C@H]1O
pKi [1]: 7.15
Ratio Ki [3]: 0.31
pKi [4]: 7.66

N#Cc1ccc(/C=N/Nc2nc(N)c3ncn([C@@H]4O[C@H](CO)[C@@H](O)[C@H]4O)c3n2)cc1
pKi [1]: 8.07
pEC50 [2]: 7.82
Ratio Ki [3]: 0.5
pKi [4]: 8.39

Nc1nc(N/N=C/c2ccc(-c3ccc(Br)cc3)o2)nc2c1ncn2[C@@H]1O[C@H](CO)[C@@H](O)[C@H]1O
pKi [1]: < 5.00
Ratio Ki [3]: < 0.001
pKi [4]: 8.35
inhibition [7]: 27%

CC(=O)Nc1ccc(/C=N/Nc2nc(N)c3ncn([C@@H]4O[C@H](CO)[C@@H](O)[C@H]4O)c3n2)cc1
Ratio Ki [3]: > 1000
pKi [4]: < 5.00
inhibition [5]: 0%

N#Cc1ccccc1/C=N/Nc1nc(N)c2ncn([C@@H]3O[C@H](CO)[C@@H](O)[C@H]3O)c2n1
pKi [4]: 8.54

Nc1nc(N/N=C/c2ccc[nH]2)nc2c1ncn2[C@@H]1O[C@H](CO)[C@@H](O)[C@H]1O
pKi [1]: 8.08
pEC50 [2]: 8.07
Ratio Ki [3]: 0.96
pKi [4]: 8.10

COc1cc(/C=N/Nc2nc(N)c3ncn([C@@H]4O[C@H](CO)[C@@H](O)[C@H]4O)c3n2)ccc1OCc1ccccc1
Ratio Ki [3]: 91
pKi [4]: 5.04

Nc1nc(N/N=C/c2ccc(C(F)(F)F)cc2C(F)(F)F)nc2c1ncn2[C@@H]1O[C@H](CO)[C@@H](O)[C@H]1O
pKi [1]: 5.20
Ratio Ki [3]: > 1000
pKi [4]: < 5.00
inhibition [5]: 0%

Nc1nc(N/N=C/c2ccc(N3CCOCC3)cc2)nc2c1ncn2[C@@H]1O[C@H](CO)[C@@H](O)[C@H]1O
Ratio Ki [3]: 0.003
pKi [4]: 8.60

Nc1nc(N/N=C/c2ccc(-n3ccnc3)cc2)nc2c1ncn2[C@@H]1O[C@H](CO)[C@@H](O)[C@H]1O
Ratio Ki [3]: > 1000
pKi [4]: < 5.00
inhibition [5]: 0%

Nc1nc(N/N=C/c2ccc(OCc3ccccc3)c(OCc3ccccc3)c2)nc2c1ncn2[C@@H]1O[C@H](CO)[C@@H](O)[C@H]1O
Ratio Ki [3]: > 1000
pKi [4]: < 5.00
inhibition [5]: 0%

Nc1nc(N/N=C/c2cccnc2Cl)nc2c1ncn2[C@@H]1O[C@H](CO)[C@@H](O)[C@H]1O
pKi [1]: 8.06
pEC50 [2]: 8.34
Ratio Ki [3]: 0.53
pKi [4]: 8.34

CCCCc1nc(/C=N/Nc2nc(N)c3ncn([C@@H]4O[C@H](CO)[C@@H](O)[C@H]4O)c3n2)c(Cl)[nH]1
pKi [1]: 7.74
pEC50 [2]: 8.96
Ratio Ki [3]: 0.67
pKi [4]: 7.92

CCOc1cc(/C=N/Nc2nc(N)c3ncn([C@@H]4O[C@H](CO)[C@@H](O)[C@H]4O)c3n2)ccc1O
Ratio Ki [3]: 5
pKi [4]: 5.16

Nc1nc(N/N=C/c2ccc(-c3ccccn3)cc2)nc2c1ncn2[C@@H]1O[C@H](CO)[C@@H](O)[C@H]1O
Ratio Ki [3]: 36
pKi [4]: 5.12

CCCCC/C=C/C=C/C=N/Nc1nc(N)c2ncn([C@@H]3O[C@H](CO)[C@@H](O)[C@H]3O)c2n1
pKi [1]: 7.76
pEC50 [2]: 7.99
Ratio Ki [3]: 0.11
pKi [4]: 8.70
